Measured values: ChEMBL document CHEMBL5649170, “Sustained microglial depletion with CSF1R inhibitor impairs parenchymal plaque development in an Alzheimer's disease model” (Nat Commun, 2019)
Active and inactive are the calls of the source. The rule behind the calls is not given here.

How the values were obtained:
[1] = target: G protein-coupled receptor kinase 3 (Homo sapiens, UniProt P35626); test: Inhibition of ADRBK2 (unknown origin)
[2] = target: Calcium/calmodulin-dependent protein kinase type II subunit alpha (Homo sapiens, UniProt Q9UQM7); test: Inhibition of CAMK2A (unknown origin)
Sequence of Calcium/calmodulin-dependent protein kinase type II subunit alpha (Q9UQM7 whole entry): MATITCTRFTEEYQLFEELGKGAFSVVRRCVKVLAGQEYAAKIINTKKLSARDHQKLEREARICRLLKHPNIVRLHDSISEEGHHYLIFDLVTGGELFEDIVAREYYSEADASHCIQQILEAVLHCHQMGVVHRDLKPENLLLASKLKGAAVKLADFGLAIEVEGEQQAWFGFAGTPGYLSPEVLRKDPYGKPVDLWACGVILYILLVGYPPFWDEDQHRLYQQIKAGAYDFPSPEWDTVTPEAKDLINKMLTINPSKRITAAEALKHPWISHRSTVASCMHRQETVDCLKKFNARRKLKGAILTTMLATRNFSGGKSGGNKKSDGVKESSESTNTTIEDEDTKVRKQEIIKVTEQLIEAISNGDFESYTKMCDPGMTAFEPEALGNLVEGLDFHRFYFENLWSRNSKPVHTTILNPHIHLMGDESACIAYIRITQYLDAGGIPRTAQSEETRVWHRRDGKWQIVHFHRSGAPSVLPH

[3] = Inhibition of CDK2/CyclinA (unknown origin); parameters: species or system Homo sapiens
[4] = target: Cyclin-dependent kinase 5/CDK5 activator 1 (Homo sapiens, UniProt Q00535); test: Inhibition of CDK5_p35 (unknown origin); type: protein-complex assay
[5] = target: Tyrosine-protein kinase HCK (Homo sapiens, UniProt P08631); test: Inhibition of HCK (unknown origin)
[6] = target: Tyrosine-protein kinase ITK/TSK (Homo sapiens, UniProt Q08881); test: Inhibition of ITK (unknown origin)
[7] = target: MAP kinase-activated protein kinase 2 (Homo sapiens, UniProt P49137); test: Inhibition of MAPKAPK2 (unknown origin)
Sequence of MAP kinase-activated protein kinase 2 (P49137 whole entry): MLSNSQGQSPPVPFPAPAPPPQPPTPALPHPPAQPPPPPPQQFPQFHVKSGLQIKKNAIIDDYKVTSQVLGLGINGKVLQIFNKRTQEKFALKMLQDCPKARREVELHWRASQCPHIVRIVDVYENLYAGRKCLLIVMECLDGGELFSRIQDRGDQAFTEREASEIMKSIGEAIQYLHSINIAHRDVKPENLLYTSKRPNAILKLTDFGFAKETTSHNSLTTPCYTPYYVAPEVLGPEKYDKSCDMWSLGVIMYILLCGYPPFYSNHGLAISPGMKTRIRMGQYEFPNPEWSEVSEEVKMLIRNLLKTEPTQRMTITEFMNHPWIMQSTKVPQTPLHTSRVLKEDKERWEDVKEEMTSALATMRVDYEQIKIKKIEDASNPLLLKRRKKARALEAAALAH

[8] = target: Macrophage-stimulating protein receptor (Homo sapiens, UniProt Q04912); test: Inhibition of MST1R (unknown origin)
[9] = target: Serine/threonine-protein kinase Nek2 (Homo sapiens, UniProt P51955); test: Inhibition of NEK2 (unknown origin)
Sequence of Serine/threonine-protein kinase Nek2 (P51955 whole entry, canonical isoform): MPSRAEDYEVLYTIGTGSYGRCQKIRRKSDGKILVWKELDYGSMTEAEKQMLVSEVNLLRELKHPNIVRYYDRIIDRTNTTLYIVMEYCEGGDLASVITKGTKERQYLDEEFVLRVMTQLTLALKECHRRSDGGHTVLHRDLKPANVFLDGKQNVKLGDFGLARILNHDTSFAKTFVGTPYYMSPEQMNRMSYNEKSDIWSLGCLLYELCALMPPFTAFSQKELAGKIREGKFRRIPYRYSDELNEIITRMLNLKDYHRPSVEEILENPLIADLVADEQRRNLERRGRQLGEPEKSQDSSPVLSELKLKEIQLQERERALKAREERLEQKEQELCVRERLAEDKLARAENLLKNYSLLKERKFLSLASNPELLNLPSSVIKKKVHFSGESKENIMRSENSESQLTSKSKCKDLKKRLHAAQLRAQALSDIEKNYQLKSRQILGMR

[10] = target: Phosphorylase b kinase gamma catalytic chain, liver/testis isoform (Homo sapiens, UniProt P15735); test: Inhibition of PHKG2 (unknown origin)
Sequence of Phosphorylase b kinase gamma catalytic chain, liver/testis isoform (P15735 whole entry, canonical isoform): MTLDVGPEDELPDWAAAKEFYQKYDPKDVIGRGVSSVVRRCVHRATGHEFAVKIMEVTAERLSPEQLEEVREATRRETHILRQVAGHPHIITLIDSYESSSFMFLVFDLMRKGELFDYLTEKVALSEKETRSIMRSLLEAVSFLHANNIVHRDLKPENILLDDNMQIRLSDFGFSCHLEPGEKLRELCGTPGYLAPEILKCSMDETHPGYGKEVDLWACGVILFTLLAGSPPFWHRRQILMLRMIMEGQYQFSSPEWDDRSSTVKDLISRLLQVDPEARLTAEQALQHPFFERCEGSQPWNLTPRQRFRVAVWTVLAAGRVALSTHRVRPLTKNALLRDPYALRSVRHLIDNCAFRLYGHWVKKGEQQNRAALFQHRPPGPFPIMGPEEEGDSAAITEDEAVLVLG

[11] = target: cGMP-dependent protein kinase 2 (Homo sapiens, UniProt Q13237); test: Inhibition of PRKG2 (unknown origin)
Angiopoietin-1 receptor = Angiopoietin-1 receptor (Homo sapiens, UniProt Q02763); test: Inhibition of TEK (unknown origin)
Sequence of Angiopoietin-1 receptor (Q02763 whole entry): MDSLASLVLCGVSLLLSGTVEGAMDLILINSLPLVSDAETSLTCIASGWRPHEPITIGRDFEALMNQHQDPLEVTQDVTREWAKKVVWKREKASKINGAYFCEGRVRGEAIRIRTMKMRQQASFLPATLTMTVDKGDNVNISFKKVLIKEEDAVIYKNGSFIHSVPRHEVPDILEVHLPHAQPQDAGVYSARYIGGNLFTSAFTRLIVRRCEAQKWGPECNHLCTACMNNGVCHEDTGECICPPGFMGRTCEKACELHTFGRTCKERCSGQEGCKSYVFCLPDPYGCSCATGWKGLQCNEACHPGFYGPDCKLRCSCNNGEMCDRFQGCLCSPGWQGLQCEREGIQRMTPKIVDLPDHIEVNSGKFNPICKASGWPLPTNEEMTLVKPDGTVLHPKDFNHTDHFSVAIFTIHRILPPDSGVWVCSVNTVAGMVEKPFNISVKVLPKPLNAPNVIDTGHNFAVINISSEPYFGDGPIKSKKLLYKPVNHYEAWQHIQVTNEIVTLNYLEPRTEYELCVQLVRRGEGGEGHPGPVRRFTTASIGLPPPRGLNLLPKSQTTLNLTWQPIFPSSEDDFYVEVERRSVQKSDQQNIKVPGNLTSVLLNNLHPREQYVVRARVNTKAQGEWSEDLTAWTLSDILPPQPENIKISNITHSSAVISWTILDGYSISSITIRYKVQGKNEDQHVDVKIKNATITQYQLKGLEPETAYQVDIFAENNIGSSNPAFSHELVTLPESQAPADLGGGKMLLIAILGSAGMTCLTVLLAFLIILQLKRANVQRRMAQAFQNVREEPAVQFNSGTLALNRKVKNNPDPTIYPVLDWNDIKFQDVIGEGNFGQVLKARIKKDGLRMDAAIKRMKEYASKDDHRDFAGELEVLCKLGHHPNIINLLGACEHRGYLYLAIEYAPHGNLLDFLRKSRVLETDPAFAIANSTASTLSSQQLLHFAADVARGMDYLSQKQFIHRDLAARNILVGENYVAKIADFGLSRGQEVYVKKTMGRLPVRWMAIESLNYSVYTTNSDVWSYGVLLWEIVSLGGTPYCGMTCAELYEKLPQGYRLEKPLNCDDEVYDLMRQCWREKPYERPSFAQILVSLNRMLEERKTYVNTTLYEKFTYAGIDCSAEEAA

[12] = target: Tyrosine-protein kinase receptor TYRO3 (Homo sapiens, UniProt Q06418); test: Inhibition of TYRO3 (unknown origin)
Sequence of Tyrosine-protein kinase receptor TYRO3 (Q06418 whole entry): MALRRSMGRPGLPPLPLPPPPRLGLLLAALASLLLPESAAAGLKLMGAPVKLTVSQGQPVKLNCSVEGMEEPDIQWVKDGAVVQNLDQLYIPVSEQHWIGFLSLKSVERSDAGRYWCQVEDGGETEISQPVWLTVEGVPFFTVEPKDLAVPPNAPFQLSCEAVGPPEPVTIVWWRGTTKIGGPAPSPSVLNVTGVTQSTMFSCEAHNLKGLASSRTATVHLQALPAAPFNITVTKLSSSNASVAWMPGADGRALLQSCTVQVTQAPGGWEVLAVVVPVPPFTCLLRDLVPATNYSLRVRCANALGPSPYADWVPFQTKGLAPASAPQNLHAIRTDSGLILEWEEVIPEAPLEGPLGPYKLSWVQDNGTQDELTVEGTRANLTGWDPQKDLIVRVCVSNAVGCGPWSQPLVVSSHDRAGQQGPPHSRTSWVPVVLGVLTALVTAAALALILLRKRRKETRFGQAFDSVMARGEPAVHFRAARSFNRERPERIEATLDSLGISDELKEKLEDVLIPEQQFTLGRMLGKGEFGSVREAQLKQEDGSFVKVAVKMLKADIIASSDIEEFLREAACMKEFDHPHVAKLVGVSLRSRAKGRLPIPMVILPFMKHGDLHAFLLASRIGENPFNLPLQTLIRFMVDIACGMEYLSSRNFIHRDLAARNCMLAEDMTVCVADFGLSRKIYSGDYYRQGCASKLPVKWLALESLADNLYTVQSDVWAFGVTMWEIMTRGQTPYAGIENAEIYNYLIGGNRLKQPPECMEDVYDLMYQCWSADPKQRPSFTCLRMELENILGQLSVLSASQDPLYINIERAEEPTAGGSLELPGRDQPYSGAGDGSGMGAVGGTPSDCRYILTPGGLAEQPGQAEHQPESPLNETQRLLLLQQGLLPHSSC

[13] = target: Tyrosine-protein kinase ZAP-70 (Homo sapiens, UniProt P43403); test: Inhibition of ZAP70 (unknown origin)
Sequence of Tyrosine-protein kinase ZAP-70 (P43403 whole entry): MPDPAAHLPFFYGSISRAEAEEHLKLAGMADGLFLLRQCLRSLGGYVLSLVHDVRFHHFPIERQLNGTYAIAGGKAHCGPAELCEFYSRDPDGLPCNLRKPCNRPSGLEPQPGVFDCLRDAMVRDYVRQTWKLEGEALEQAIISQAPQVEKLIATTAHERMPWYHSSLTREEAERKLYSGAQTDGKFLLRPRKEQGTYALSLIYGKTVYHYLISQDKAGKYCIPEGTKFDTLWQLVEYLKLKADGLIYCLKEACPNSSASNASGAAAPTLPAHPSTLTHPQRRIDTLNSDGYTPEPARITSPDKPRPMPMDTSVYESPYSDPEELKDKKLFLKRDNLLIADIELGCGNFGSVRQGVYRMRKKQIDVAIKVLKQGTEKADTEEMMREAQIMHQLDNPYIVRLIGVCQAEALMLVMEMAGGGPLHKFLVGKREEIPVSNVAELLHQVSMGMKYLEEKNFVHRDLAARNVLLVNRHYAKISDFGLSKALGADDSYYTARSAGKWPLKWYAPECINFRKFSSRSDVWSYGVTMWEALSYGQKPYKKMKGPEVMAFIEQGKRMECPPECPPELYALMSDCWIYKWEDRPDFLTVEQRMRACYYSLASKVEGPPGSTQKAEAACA

[14] = Volume of distribution at steady state in mouse at 1.92 mg/kg, iv administered as single dose; type: ADME, organism-based; settings: in vivo, read-out: Vdss
[15] = AUC (0 to infinity) in male rat at 45 mg/kg, po administered as single dose via gavage; type: ADME, organism-based; settings: in vivo
Mus musculus [16] = test: Antialzheimer activity in 5XFAD mouse assessed as number of Iba positive cells per FOV in retro spinal cortex at 1200 ppm administered as rodent chow starting from 1.5 months and measured after 4 months (reference value: 210 to 529); type: functional; settings: route po, time 2.5 months, 1825 h
Mus musculus [17] = test: Antialzheimer activity in 5XFAD mouse assessed as time spent in closed arm at 1200 ppm administered as rodent chow for 10 to 24 weeks by Elevated plus maze test (reference value: 76.2 to 206.2 sec); type: functional; settings: route po, time 10-24 weeks
Mus musculus [18] = test: Antialzheimer activity in 5XFAD mouse assessed as average plaque volume in thalamus at 1200 ppm administered as rodent chow starting from 1.5 months and measured after 7 months by Thio-S staining based confocal microscopic analysis (reference value: 2442.562 to 3332.739 microm3); type: functional; settings: route po, time 5.5 months, 4015 h
Mus musculus [19] = test: Antialzheimer activity in 5XFAD mouse assessed as amyloidbeta42 level in detergent soluble thalamus fraction measured per microgram protein at 1200 ppm administered as rodent chow starting from 1.5 months and measured after 7 months by ELISA (reference value: 0 to 0.271 pg); type: functional; settings: route po, time 5.5 months, 4015 h
Procedure, shortened: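 PLX5622 at 1200 ppm in chow given to 5xFAD mice from 1.5 months to 4 or 7 months of age; cortex and thalamus homogenized in TPER (detergent-soluble), pellets re-homogenized in 70% formic acid and spun 100,000 g, 1 h, 4 °C (insoluble); protein by Bradford/Lowry; Aβ species measured by Meso Scale electrochemiluminescence immunoassay, normalized to protein; n = 7–8 per group at 7 months.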

Mus musculus [20] = test: Antialzheimer activity in 5XFAD mouse assessed as ApoE immunoreactivity by measuring ApoE intensity of plaque core in thalamus at 1200 ppm administered as rodent chow starting from 1.5 months and measured after 7 months by immunolabeling based confocal microscopic analysis (reference value: 6.13 to 122.68 a.u.); type: functional; settings: route po, time 5.5 months, 4015 h
[21] = Effect on Csf1r RPKM gene expression in wild type mouse thalamus at 1200 ppm administered as rodent chow starting from 1.5 months and measured after 7 months by RNA-Seq analysis (reference value: 19.596 to 21.371 RPKM); type: functional; settings: route po, time 5.5 months, 4015 h
[22] = Effect on Csf1r RPKM gene expression in 5XFAD mouse cortex at 1200 ppm administered as rodent chow starting from 1.5 months and measured after 7 months by RNA-Seq analysis (reference value: 26.750 to 37.128 RPKM); type: functional; settings: route po, time 5.5 months, 4015 h
[23] = Effect on Cx3cr1 gene expression in wild type mouse cortex at 1200 ppm administered as rodent chow starting from 1.5 months and measured after 7 months by RNA-Seq analysis (reference value: 9.334 to 12.119); type: functional; settings: route po, time 5.5 months, 4015 h
[24] = Effect on Hexb gene expression in wild type mouse hippocampus at 1200 ppm administered as rodent chow starting from 1.5 months and measured after 7 months by RNA-Seq analysis (reference value: 42.233 to 43.921 RPKM); type: functional; settings: route po, time 5.5 months, 4015 h
[25] = Effect on Siglech gene expression in 5XFAD mouse cortex at 1200 ppm administered as rodent chow starting from 1.5 months and measured after 7 months by RNA-Seq analysis (reference value: 5.048 to 7.930 RPKM); type: functional; settings: route po, time 5.5 months, 4015 h
[26] = Effect on Ctsd gene expression in wild type mouse hippocampus at 1200 ppm administered as rodent chow starting from 1.5 months and measured after 7 months by RNA-Seq analysis (reference value: 111.753 to 176.402 RPKM); type: functional; settings: route po, time 5.5 months, 4015 h
[27] = Effect on Ctsz gene expression in wild type mouse thalamus at 1200 ppm administered as rodent chow starting from 1.5 months and measured after 7 months by RNA-Seq analysis (reference value: 13.234 to 17.920 RPKM); type: functional; settings: route po, time 5.5 months, 4015 h
[28] = Prevention of Nrg3 gene downregulation in 5XFAD mouse hippocampus assessed as percent change in Reads Per kilo base per Million mapped reads at 1200 ppm administered as rodent chow starting from 1.5 months and measured after 7 months by RNA-Seq analysis (reference value: 52.623 to 75.016 %); type: functional; settings: route po, time 5.5 months, 4015 h
Mus musculus [29] = test: Prevention of Cx3cr1 gene upregulation in 5XFAD mouse hippocampus at 1200 ppm administered as rodent chow starting from 1.5 months and measured after 7 months by Nanostring analysis; type: functional, tissue-based; settings: route po, time 5.5 months
Mus musculus [30] = test: Prevention of Grn gene upregulation in 5XFAD mouse hippocampus at 1200 ppm administered as rodent chow starting from 1.5 months and measured after 7 months by Nanostring analysis; type: functional, tissue-based; settings: route po, time 5.5 months
Mus musculus [31] = test: Prevention of Gls gene downregulation in 5XFAD mouse hippocampus at 1200 ppm administered as rodent chow starting from 1.5 months and measured after 7 months by Nanostring analysis; type: functional, tissue-based; settings: route po, time 5.5 months
Mus musculus [32] = test: Induction of cerebral amyloid angiopathy in […] mouse at 1200 ppm administered as rodent chow for 24 weeks by immunolabeling based confocal microscopic analysis; type: functional, organism-based; settings: route po

Sequence of G protein-coupled receptor kinase 3 (P35626 whole entry): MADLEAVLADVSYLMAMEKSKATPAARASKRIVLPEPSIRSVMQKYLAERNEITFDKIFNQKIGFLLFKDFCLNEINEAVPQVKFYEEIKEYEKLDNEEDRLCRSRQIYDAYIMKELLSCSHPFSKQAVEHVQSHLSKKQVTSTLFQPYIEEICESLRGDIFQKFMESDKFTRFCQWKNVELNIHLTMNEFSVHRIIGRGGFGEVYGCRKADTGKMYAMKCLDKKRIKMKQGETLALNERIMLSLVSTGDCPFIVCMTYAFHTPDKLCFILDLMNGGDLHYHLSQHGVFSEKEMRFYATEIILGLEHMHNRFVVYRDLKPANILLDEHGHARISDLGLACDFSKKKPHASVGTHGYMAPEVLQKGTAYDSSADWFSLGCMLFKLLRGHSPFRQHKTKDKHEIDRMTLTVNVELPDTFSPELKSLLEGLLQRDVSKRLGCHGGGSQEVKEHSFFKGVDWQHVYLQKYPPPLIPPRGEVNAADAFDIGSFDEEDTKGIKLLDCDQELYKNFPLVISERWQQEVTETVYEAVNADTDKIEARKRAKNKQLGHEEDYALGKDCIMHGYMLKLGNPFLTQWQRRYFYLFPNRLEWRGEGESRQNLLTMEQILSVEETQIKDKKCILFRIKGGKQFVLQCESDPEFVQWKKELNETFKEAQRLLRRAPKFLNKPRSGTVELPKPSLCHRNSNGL

Q: With `COc1ncc(F)cc1CNc1ccc(Cc2c[nH]c3ncc(C)cc23)c(F)n1` [PLX-5622] as the compound, how does the IC50 [1] read?
A: > 1 µM

Q: And the IC50 [2]?
A: > 1 µM

Q: And the IC50 [3]?
A: > 1 µM

Q: And the IC50 [4]?
A: > 1 µM

Q: And the IC50 [5]?
A: > 1 µM

Q: And the IC50 [6]?
A: > 1 µM

Q: And the IC50 [7]?
A: > 1 µM

Q: What about the IC50 [8] of the same compound?
A: > 1 µM

Q: What about the IC50 [9] of the same compound?
A: > 1 µM

Q: And the IC50 [10]?
A: > 1 µM

Q: What about the IC50 [11] of the same compound?
A: > 1 µM

Q: What about the IC50 (Angiopoietin-1 receptor) of the same compound?
A: > 1 µM

Q: What about the IC50 [12] of the same compound?
A: > 1 µM

Q: And the IC50 [13]?
A: > 1 µM

Q: And the Vd [14]?
A: 0.34 L/kg

Q: What about the AUC(0-inf) [15] of the same compound?
A: 99600 ng·h/mL

Q: And the Activity (Mus musculus [16])?
A: 0

Q: And the Time (Mus musculus [17])?
A: 30.9 s

Q: And the Activity (Mus musculus [18])?
A: 1488.396 um3

Q: What about the Activity (Mus musculus [19]) of the same compound?
A: 0 pg

Q: What about the Flu intensity (Mus musculus [20]) of the same compound?
A: 0.77 a.u.

Q: What about the Activity [21] of the same compound?
A: 0.064 RPKM

Q: And the Activity [22]?
A: 0.984 RPKM

Q: What about the Activity [23] of the same compound?
A: 0 RPKM

Q: What about the Activity [24] of the same compound?
A: 10.009 RPKM

Q: What about the Activity [25] of the same compound?
A: 0.14 RPKM

Q: And the Activity [26]?
A: 89.626 RPKM

Q: And the Activity [27]?
A: 11.055 RPKM

Q: And the Activity [28]?
A: 86.32%

Q: What about the Activity (Mus musculus [29]) of the same compound?
A: Active

Q: What about the Activity (Mus musculus [30]) of the same compound?
A: Active

Q: And the Activity (Mus musculus [31])?
A: Active

Q: And the Activity (Mus musculus [32])?
A: inactive
